# UPR XBP1 act: adaptive UPR (XBP1) activation; CHO-XBP1 luciferase reporter, IRE1-XBP1 UPR activation, luminescence; percent of tunicamycin response, DMSO as zero; hit rate 0.33% among 330,000; activation, % at 20 µM;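 active = versus positive control, 20 µM dose yields 30% or more activation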;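 note: 100% = tunicamycin at 10 µg/mL and 0% = DMSO only wells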
#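 Material: CHO cell line with stable XBP1 luciferase reporter; schedule: 16-18 h cell attachment at 37 °C, then 6 h compound exposure; signal: glow luminescence from Steady-Glo reagent; medium: serum-containing F12 medium, 10% FBS; benchmarks: tunicamycin 10 µg/mL and vehicle-only wells; read-out: percent activation relative to tunicamycin reference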
# MPTP inh: inhibitors of mitochondrial permeability transition pore; isolated mouse mitochondria, Ca2+ swelling absorbance, 30 min; inhibition, % at 10 µM; hit rate 1.4% among 360,000; AID 602449;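 active = inhibition of 50% or more, scaled per plate between neutral and stimulator controls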;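 note: 0% = DMSO wells given calcium and 100% = 1 mM EGTA wells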
# GRIN3A LBD mod: modulates the human NR3A ligand-binding domain; NR3A LBD differential scanning fluorimetry, Tm shift; 0% = protein alone, 100% = glycine-bound protein; hit rate 2.5% among 340,000; Tm shift relative to glycine control, % at 25 µM; AID 1259313;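 active = melting temperature shift of at least 10% of the positive control shift, at one fixed dose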
# aDG glyco act: increases alpha dystroglycan glycosylation. Pro5-aDG cells, alpha-DG glycosylation AlphaScreen (IIH6); 0% Pro5, 100% B10-LARGE cell signal. activation, % at 10 µM. hit rate 0.22% among 360,000. AID 624168;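 active = activation of at least 8% versus controls, or a plate z-score of at least 8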;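 note: Pro5 are CHO cells carrying HIG-tagged alpha-DG that lacks glycosylation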
# UPR CHOP act: activators of apoptotic arm of unfolded protein response (CHOP) | hit rate 0.34% among 330,000 | activation, % at 10 µM | CHO-CHOP luciferase reporter, UPR activation, luminescence; percent of tunicamycin response over DMSO baseline;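 active = at 10 µM dose, activation of 40% or more, normalized to positive control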;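 note: 100% = tunicamycin at 10 µg/mL and 0% = DMSO alone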
#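 measured by = luciferase luminescence | assay system = CHO-CHOP cells, stable luciferase reporter of PERK-eIF2a-CHOP signalling | amount = 500 reporter cells seeded per well | timing = 6 h compound exposure at 37 °C after overnight seeding | controls = positive tunicamycin 10 µg/mL, negative DMSO alone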
# CHOP inhibitor: CHOP inhibition in unfolded protein response. inhibition, % at 10 µM. hit rate 3.8% among 220,000. CHO-K1 CHOP-promoter luciferase, tunicamycin-induced, 15-18 h;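 active = compounds that reduced the stress-induced luciferase reporter signal by more than about 70% of percent inhibition, limit read from the data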;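 note: 0% = tunicamycin plus vehicle and 100% = wells without tunicamycin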
# CHOP confirm: confirmation of CHOP induction inhibitors | shares compounds with CHOP inhibitor | CHO-CHOP promoter luciferase reporter, tunicamycin-induced, luminescence | inhibition, % at 10 µM | hit rate 45% among 2,100;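 active = mean of three repeat readings of reporter signal inhibition above a set limit, cut at about 70% in these data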;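 note: 0% = tunicamycin plus vehicle and 100% = wells lacking tunicamycin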
# Numbers without * were called inactive; · = not tested or not shown. Shown are actives, neighbours in structure and some others; about 5.6% of the full set was active somewhere.
SMILES,UPR XBP1 act,MPTP inh,GRIN3A LBD mod,aDG glyco act,UPR CHOP act,CHOP inhibitor,CHOP confirm
O=C1CCCCc2sc(Br)c([N+](=O)[O-])c2N1,-7.1,1.3,-0.1,0.1,16.9,104.7*,19.4
COC(=O)c1sc(-c2ccc(C(C)(C)C)cc2)cc1NC(=O)c1ccccc1C(=O)O,4.4,5.7,-437.0,-0.2,2.2,105.6*,116.5*
Cc1cc(C)n(-c2nc3ccccc3nc2Nc2ccc3c(c2)OCO3)n1,-0.7,1.7,1.4,-0.3,0.7,-11.3,·
COc1ccc(Cl)cc1NC(=O)CCN1CCN(c2ccccc2C)CC1,-4.9,3.9,-0.1,1.0,-0.5,55.7,·
Cc1ccc(Cn2c(=O)c3c(nc4n3CCCN4Cc3ccccc3)n(C)c2=O)cc1,-1.6,1.2,-23.1,-0.2,0.7,104.5*,-11.0
COc1cccc(OCCSc2nc(C)c(Cc3ccccc3)c(=O)[nH]2)c1,-4.6,2.2,-1.8,0.3,-0.5,99.2*,-76.1
CC1(C(=O)Nc2ccc(F)cc2F)CCN1C(=O)CCC1CCCC1 (stereo not given),·,-0.9,·,-0.3,·,·,·
Cc1ccccc1N1C(=O)c2sc3nc4c(c(=O)n3c2C1=O)CCC4,-1.8,0.1,-0.3,0.1,-0.3,106.3*,-14.1
O=C(CN1CCN(CC(=O)Nc2ccc(F)cc2)CC1)NCC1(N2CCOCC2)CCCCC1,-1.4,-1.6,1.2,-0.2,-1.1,·,·
Cc1nc(NC(=O)c2ccccc2O)sc1C,-0.2,0.5,0.3,-0.1,5.2,·,·
O=c1[nH]nc(Br)c(=O)n1C(c1ccccc1)c1ccccc1,·,1.7,-0.2,0.2,·,·,·
Cc1ccc(C2(C(F)(F)F)NC(=O)N3C(=C2C#N)Nc2ccccc23)cc1 (stereo not given),-0.2,5.1,-0.6,0.2,2.0,107.1*,37.1
C=CCn1c(CCc2cc(C(C)(C)C)c(O)c(C(C)(C)C)c2)n[nH]c1=S,2.7,-0.1,3.3,0.2,-1.8,101.3*,86.3*
N#CCC(=O)Nc1ccc(C(=O)OCC(=O)NC(=O)Nc2ccc3c(c2)OCCO3)cc1,-1.0,0.2,3.0,-0.3,1.3,·,·
O=C1/C(=C/C=C/c2ccccc2)Oc2c1ccc(O)c2CN1CCN(CCO)CC1,0.5,-1.8,-2.2,-0.1,0.4,-0.4,·
CC(=O)NC(=O)Nc1sc(=S)n(C)c1C,1.8,-2.1,-1.4,0.0,-3.3,-14.2,·
O=[N+]([O-])/C=C/c1cn(Cc2ccc(Cl)cc2)c2ccccc12,0.6,-4.8,-5.2,0.0,6.8,100.5*,-24.6
CC(=O)Oc1cccc(/C=c2\sc3nc(-c4ccco4)nn3c2=O)c1,0.2,-3.3,3.1,-0.1,3.8,106.5*,26.7
CCOC(=O)c1sc(NC(=S)NC(=O)CC(C)C)cc1C,4.1,6.4,0.9,-0.1,0.8,107.1*,19.5
O=C(Nc1ccccc1N1CCN(C(=O)c2ccccc2)CC1)c1cc2ccccc2o1,4.2,-3.9,1.4,0.0,3.5,97.6*,25.7
CCOc1ccc2[nH]c3c(NCCN(C)C)ncnc3c2c1,-0.1,-0.5,·,0.0,0.6,·,·
N#Cc1ccc(S(=O)(=O)N2CCN(CC(=O)NCC3(N4CCOCC4)CCCCC3)CC2)cc1,2.9,-1.3,3.9,0.1,-0.3,·,·
S=C(NCc1ccc2[nH]c3c(c2c1)CCCC3)Nc1ccccc1,-3.3,0.0,1.7,-0.2,-2.8,41.7,·
O=S(=O)(Nc1ccc(-c2csc(-c3ccccc3)n2)cc1)c1ccc(F)cc1,1.3,6.8,22.2*,0.2,3.6,104.8*,36.2
O=C(NC1CCCCC1)C(c1ccc(F)cc1)N(Cc1ccccc1)C(=O)CN1C(=O)c2ccccc2S1(=O)=O (stereo not given),23.1,2.0,0.2,0.4,5.8,109.3*,79.5*
CC1=NN(c2nc(-c3ccc(C)cc3)cs2)C(=O)C1N=Nc1ccccc1O (stereo not given),0.6,5.8,10.6*,0.2,1.8,106.5*,76.8*

# From PubChem
